# Assay results reported in publication PMC9283735 (Clinical and Translational Science, 2022).
# Read-outs that look alike come from different tables or passages of the source. *1 amine or outer side, *2 acyl side, *3 side chain or, on linkers, in order; H or OH if unused. Where a SMILES comes first, the peptide text is derived from it. Bridges are numbered along the chain shown (N, C = ends). [ ]: non-standard residue; d: D form. The star is where a group is joined. Orn(4R-OH,5R-OCH2CH2NMe3+) = C[N+](C)(C)CCO[C@@H](N[*:3])[C@H](O)C[C@H](N[*:1])C(=O)[*:2]; pTerphenylCO(4''-OnC5H11) = CCCCCOc1ccc(-c2ccc(-c3ccc(C(=O)*)cc3)cc2)cc1; hTyr(3S-OH,4S-OH) = N[C@H](C(=O)O)[C@H](O)[C@@H](O)c1ccc(O)cc1; Pro(3S-OH,4S-Me) = C[C@H]1CN[C@H](C(=O)O)[C@H]1O; Hyp = O=C(O)[C@@H]1C[C@@H](O)CN1
# Tests used:
# [1] = tested on: healthy adult subjects; assay: Solicited local reactogenicity symptoms; format: in vivo, human; conditions: 1 mg or 10 mg single s.c. dose
# Method in brief: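 The injection site was evaluated from dosing to day 30: in-unit confinement for 7 days, then follow-up on days 14, 21 and 30 (±1 day). Solicited local symptoms were pain, tenderness, pruritus, ecchymosis, induration/swelling, erythema, nodule and ulceration, each graded mild (1), moderate (2) or severe (3). Subjects were randomized 3:1 to test compound or 5% dextrose placebo. Proportions carry Wilson-score 95% CIs.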
# [2] = tested on: healthy adult subjects; format: in vivo, human
# Method in brief: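 Unsolicited AEs (volunteered, not pre-specified) were recorded from dosing to final follow-up (day 30), graded 1–3, judged related or unrelated by the study physician, and coded with MedDRA 23.1. Clinical evaluation included ECGs, physical examinations and vital signs on select days. Laboratory tests covered hematology, coagulation, blood chemistry and dipstick urinalysis, run on samples taken after a fast of at least 8 h.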
# [3] = Plasma pharmacokinetics after a single s.c. dose; format: in vivo, human; conditions: 10 mg single s.c. dose, healthy adults; for AUC(0-t): AUC0-last; for AUC(0-t) / Tmax: N = 6; for Tmax: T max
# Method in brief: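 Healthy adults aged 18–45 y were randomized 3:1 to a single s.c. injection of the test compound (100 mg/ml formulation with mannitol) or placebo (5% dextrose). Parameters came from noncompartmental analysis (Lambda Z: adjusted r² ≥0.90, span ≥2.0 half-lives, ≥2 points after Tmax).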
# [4] = single i.v. doses of 50, 100, 200 and 400 mg, human plasma; cited from earlier work
# [5] = rats; cited from earlier work
# [6] = monkeys; cited from earlier work
# [7] = cohort 1 (1 mg s.c.), of 3 who received rezafungin
# [8] = cohort 2 (10 mg s.c.), of 6 who received rezafungin
# [9] = human, plasma, sc, 10 mg, geometric mean, NCA
# [10] = human, plasma, sc, 10 mg, median, NCA
structure (smiles),measurement,setting,value
"CCCCCOc1ccc(-c2ccc(-c3ccc(C(=O)N[C@H]4C[C@@H](O)[C@@H](OCC[N+](C)(C)C)NC(=O)[C@@H]5[C@@H](O)[C@@H](C)CN5C(=O)[C@H]([C@@H](C)O)NC(=O)[C@H]([C@H](O)[C@@H](O)c5ccc(O)cc5)NC(=O)[C@@H]5C[C@@H](O)CN5C(=O)[C@H]([C@@H](C)O)NC4=O)cc3)cc2)cc1 [rezafungin] ({pTerphenylCO(4''-OnC5H11)}-[Orn(4R-OH,5R-OCH2CH2NMe3+)]T[Hyp][hTyr(3S-OH,4S-OH)]T[Pro(3S-OH,4S-Me)]; lactam 1-C)",intensity of solicited reactogenicity symptoms,[1],mild to moderate
same,"severe bradycardia, subjects","[2]; cohort 1 (1 mg s.c.), asymptomatic, determined not rezafungin-related",single subject
same,"sinus bradycardia (unsolicited AE), % of subjects",[2]; [7],67%
same,"sinus bradycardia (unsolicited AE), subjects",[2]; [7],2
same,"unsolicited AEs deemed related to rezafungin, number of subjects",[2]; cohort 2 (10 mg s.c.),three
same,"unsolicited AEs deemed related to rezafungin, number of AEs","[2]; cohort 2 (10 mg s.c.), all mild",Five
same,"increased alanine aminotransferase (unsolicited AE), % of subjects",[2]; [8],33%
same,"increased alanine aminotransferase (unsolicited AE), subjects",[2]; [8],2
same,exposure period,[3],~1 month
same,"t 1/2, geometric mean","[3]; plasma, NCA, geometric mean, N = 5",186.2 h
same,"AUC0-inf, maximum","[3]; plasma, NCA, maximum, N = 5","53,200 ng*h/ml"
same,"CL/F, maximum","[3]; plasma, NCA, maximum, N = 5",0.344 L/h
same,"V z/F, maximum","[3]; plasma, NCA, maximum, N = 5",95.6 L
same,"t 1/2, maximum","[3]; plasma, NCA, maximum, N = 5",219 h
same,"CL/F, minimum","[3]; plasma, NCA, minimum, N = 5",0.188 L/h
same,"V z/F, minimum","[3]; plasma, NCA, minimum, N = 5",38.0 L
same,"t 1/2, minimum","[3]; plasma, NCA, minimum, N = 5",140 h
same,AUC(0-t),[3]; [9],32800 ng·h/mL
same,AUC(0-t),[3]; [10],32000 ng·h/mL
same,CL/F,"[3]; human, plasma, sc, 10 mg, CL/F (apparent clearance), mean, NCA, N = 5",4.35 mL/min
same,CL/F,"[3]; human, plasma, sc, 10 mg, CL/F, geometric mean, NCA, N = 5",4.25 mL/min
same,CL/F,"[3]; human, plasma, sc, 10 mg, CL/F, median, NCA, N = 5",4.5 mL/min
same,Tmax,[3]; [9],112 h
same,Tmax,"[3]; human, plasma, sc, 10 mg, mean, NCA",120 h
same,Tmax,[3]; [10],144 h
same,half-life,"[3]; human, plasma, sc, 10 mg, t 1/2, median, NCA, median, N = 5",193 h
same,T max after start of infusion,[4],~ 1 h
same,Total body clearance,[4],~ 0.2 L/h
same,bioavailability of s.c. formulation,[5],≤ 80%
same,bioavailability of s.c. formulation,[6],≤ 80%
